Data as given in ChEMBL document CHEMBL4513216, “Probing the Open Global Health Chemical Diversity Library for Multistage-Active Starting Points for Next-Generation Antimalarials” (ACS Infect Dis, 2020).

Test: Toxicity liver stage against HepG2, at 10uM
Format: cell-based
Design: test concentration 10 uM, cell line HepG2-A16-CD81EGFP
Details: human, HepG2-A16-CD81EGFP cells; read-out: INHIBITION
Procedure, shortened: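 Uninfected HepG2-A16-CD81EGFP cells, 3 × 10^3 per well, 1536-well, plated on prespotted compound at 10 μM final, parasite-free screening media added to match infected plates; puromycin 10 μM positive, DMSO 0.5% negative; run in parallel with 48 h PbLuc assay at 37 °C, 5% CO2; viability by CellTiter-Glo luminescence, normalized to controls.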

Row | Structure (SMILES) | cytotoxicity at 10 µM
1 | O=C(O)c1cc(-c2ccoc2)cc(S(=O)(=O)N2CCSCC2)c1 | 0.49%
2 | OCC(CO)N1CCCC(Cc2cnc(Nc3ccccn3)cn2)C1 (stereo not given) | -5.97%
3 | Cc1cccc(CC(=O)NCCCOC(C)C)c1 | -2.25%
4 | COc1cccc(NC(=O)CCCc2nc(C(C)C)no2)c1 | 6.39%
5 | Cn1ccc(CN2CCC(Oc3ccccc3)CC2)cc1=O | -3.71%
6 | CN(C)C(=O)C1OC2(CCN(C(=O)N(C)C)CC2)c2ccccc21 (stereo not given) | 8.04%
7 | COc1cc(N2C[C@H](OCc3cccnc3)[C@H]3OCCC[C@H]32)ncn1 | 4.13%
8 | COc1cc(CNCc2c(C(C)C)nn(C)c2N(C)C)ccn1 | 0.504%
9 | Cc1cc(CN2CC[C@H]3C[C@H](C(=O)N4CCC(C)CC4)O[C@H]3C2)no1 | 1.34%
10 | COc1ccc(C2(NC(=O)c3ccc(=O)n(C)n3)CCCC2)cc1 | -0.308%
11 | NCCc1cn(Cc2ccccn2)c2ccccc12 | 3.71%
12 | COc1cccc(Nc2nc(C3CCCNC3)c3ccccn23)c1 (stereo not given) | -0.47%
13 | COC(=O)NCCCC(=O)NC1(c2cccc(Cl)c2)CC1 | -2.56%
14 | O=C1N[C@@H]2CCN(C(=O)c3ccccc3)[C@@H]2C(=O)N1c1ccc(F)cc1 | 7.62%
15 | COCCOc1ncccc1C(=O)N1CCCCC1c1nccs1 (stereo not given) | -11.5%
16 | COCCN(Cc1ccoc1)C(=O)c1ccccc1Cl | 9.12%
17 | CC(C(=O)N1CCOCC1)n1cncn1 (stereo not given) | -1.45%
18 | CC(C)N1[C@H](CN(C)C)C[C@@H]2CN(c3ncc(F)cn3)CC[C@@H]21 | 11.7%
19 | CCC(O)CN1CCN(C(=O)c2cccn2Cc2ccccc2)CC1 (stereo not given) | -8.03%
20 | O=C(NCc1ccccn1)[C@@]12CCO[C@@H]1CCN(C1CCCC1)C2 | -105%
21 | OC(CNc1ccncn1)CN1CCCCCC1 (stereo not given) | -0.271%
22 | CC(=O)NCC1CCN(c2cc(C(C)C)nc3ccnn23)CC1 | 6.64%
23 | CC(C)c1nc(C2CCCN(C(=O)CCn3ccnc3)C2)no1 (stereo not given) | -10.8%

Row | Structure (SMILES) | cytotoxicity at 10 µM
24 | OCc1ccc(CN2CCC(n3cc(C4CCCCC4)nn3)CC2)o1 | 1.02%
25 | Cn1cnc(S(=O)(=O)NCCCN2CCCCCC2)c1Cl | -9.53%
26 | CC(C)(C)n1ncc2c(=O)[nH]c(N3CC(O)C3)nc21 | -8.61%
27 | CCC(CC)NC(=O)NCc1ccnc(-n2ccnc2C)c1 | -1.21%
28 | CC/N=c1\nc(NCC)nc2n1C(O)(Nc1ccc(C)cc1C)CS2 (stereo not given) | -1.95%
29 | Cn1c2c(c(=O)n1C)CN(C(=O)c1ccncc1F)CCC2 | -95%
30 | COCCn1cnnc1CN(C)c1nc(N)ncc1C | -7.85%
31 | NCCn1nc(C2CCN(Cc3ccccc3Cl)C2)c2nccnc21 (stereo not given) | -14.9%
32 | Cn1cc(N2CCN(c3ccc(C#N)cc3F)CC2=O)cn1 | -2.14%
33 | CCOC(=O)c1s/c(=N\C(=O)COc2cnc(C)cc2O)[nH]c1C | 5.56%
34 | Brc1ccc(C2(CNCc3cc[nH]c3)CCOCC2)cc1 | 9.17%
35 | COCc1nc(CN(CC(N)=O)C(C)C)cs1 | -8.39%
36 | O=C(C1CCCCN1Cc1nccn1CC(F)(F)F)N1CCCC1 (stereo not given) | 14.2%
37 | O=C1N[C@@H]2CCN(C(=O)C3CCCC3)[C@@H]2C(=O)N1c1ccc(F)cc1 | -1.1%
38 | Cc1cccc(CN2CC3(CCN(C(=O)N(C)C)CC3)OCC2=O)n1 | -3.88%
39 | COc1cccc(C(C(=O)O)N(C)Cc2ccc(C)o2)c1 (stereo not given) | -1.35%
40 | COCCN1CCC2(CC1)CN(C(=O)c1ccccc1)CCO2 | 1.61%
41 | N#Cc1cn(C2CC2)c(=O)n(CC(O)c2ccccc2C(F)(F)F)c1=O (stereo not given) | -4.22%
42 | CC(C)Cc1cc(C(=O)NC(C)(C)CN2CCCCCC2)on1 | -4.75%
43 | c1csc(CN2CCc3onc(Cn4cccc4)c3C2)c1 | 6.59%
44 | Cc1ccc(Oc2nccnc2C2CCN(C(=O)C(C)(C)N)CC2)cc1 | -7.86%
45 | Cc1cccn2c(=O)cc(OC(=O)c3ccccc3)nc12 | 0.64%
